Here are results for eight molecules from ChEMBL document CHEMBL4364271, “Unveiling the Importance of Amide Protons in CSP:ComD Interactions in Streptococcus pneumoniae” (ACS Med Chem Lett, 2019).

Active and inactive are the calls of the source. The rule behind the calls is not given here. Non-standard residues stand in square brackets, D forms with d. Residues, ends and D or L forms follow the SMILES beside them. NMeR = CN[C@@H](CCCNC(=N)N)C(=O)O; NMeF = CN[C@@H](Cc1ccccc1)C(=O)O; NMeI = CC[C@H](C)[C@H](NC)C(=O)O; NMeE = CN[C@@H](CCC(=O)O)C(=O)O; NMeM = CN[C@@H](CCSC)C(=O)O Some results are limits rather than exact numbers.

Experiment [1] deals with Streptococcus pneumoniae D39. Kind of experiment: Agonist activity at ComD1 receptor in Streptococcus pneumoniae D39 harboring pcomX/lacZ reporter gene at 10 uM incubated for 30 mins by ONPG based beta-galactosidase assay relative to native CSP1. A digest of the protocol:
(§1)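 Single-dose screen of synthetic peptide at 10 μM in wild-type reporter strains (D39 for ComD1, TIGR4 for ComD2) producing their own CSP and carrying lacZ under the comX promoter. β-gal activity in Miller units normalized to native CSP (CSP1 or CSP2, 100%); DMSO 0%. Triplicates over three separate trials.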

Experiment [2] deals with Streptococcus pneumoniae TIGR4. Kind of experiment: Agonist activity at ComD2 receptor in Streptococcus pneumoniae TIGR4 harboring pcomX/lacZ reporter gene at 10 uM incubated for 30 mins by ONPG based beta-galactosidase assay relative to native CSP2. In outline:
as §1

Experiment [3] is described as follows: Agonist activity at ComD2 receptor in Streptococcus pneumoniae TIGR4 harboring pcomX/lacZ reporter gene incubated for 30 mins by ONPG based beta-galactosidase assay. A digest of the protocol:
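Dose-response in wild-type lacZ reporter strains (comX promoter; D39 for ComD1, TIGR4 for ComD2) producing native CSP. Peptides tested over a range of concentrations. β-gal read-out (Miller units) normalized to native CSP. EC50 reported with 95% confidence interval.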

With `CC[C@H](C)[C@H](NC(=O)[C@H](Cc1ccccc1)NC(=O)[C@H](CC(=O)O)NC(=O)[C@H](CCCNC(=N)N)NC(=O)[C@H](Cc1ccccc1)NC(=O)[C@H](Cc1ccccc1)NC(=O)[C@H](CCCCN)NC(=O)[C@H](CO)NC(=O)[C@H](CC(C)C)NC(=O)[C@H](CCCNC(=N)N)N(C)C(=O)[C@H](CCSC)NC(=O)[C@@H](N)CCC(=O)O)C(=O)N[C@@H](CC(C)C)C(=O)N[C@@H](CCC(N)=O)C(=O)N[C@@H](CCCNC(=N)N)C(=O)O` (H-EM[NMeR]LSKFFRDFILQR-OH), the result in experiment [1] and in experiment [2] was inactive.
Take `CC[C@H](C)[C@H](NC(=O)[C@H](Cc1ccccc1)NC(=O)[C@H](CC(=O)O)NC(=O)[C@H](CCCNC(=N)N)NC(=O)[C@H](Cc1ccccc1)NC(=O)[C@H](Cc1ccccc1)NC(=O)[C@H](CCCCN)NC(=O)[C@H](CO)NC(=O)[C@H](CC(C)C)NC(=O)[C@H](CCCNC(=N)N)NC(=O)[C@H](CCSC)N(C)C(=O)[C@@H](N)CCC(=O)O)C(=O)N[C@@H](CC(C)C)C(=O)N[C@@H](CCC(N)=O)C(=O)N[C@@H](CCCNC(=N)N)C(=O)O` (H-E[NMeM]RLSKFFRDFILQR-OH): the outcome in experiment [1] and in experiment [2] was inactive.
For `CC[C@H](C)[C@@H](C(=O)N[C@@H](CC(C)C)C(=O)N[C@@H](CCC(N)=O)C(=O)N[C@@H](CCCNC(=N)N)C(=O)O)N(C)C(=O)[C@H](Cc1ccccc1)NC(=O)[C@H](CC(=O)O)NC(=O)[C@H](CCCNC(=N)N)NC(=O)[C@H](Cc1ccccc1)NC(=O)[C@H](Cc1ccccc1)NC(=O)[C@H](CCCCN)NC(=O)[C@H](CO)NC(=O)[C@H](CC(C)C)NC(=O)[C@H](CCCNC(=N)N)NC(=O)[C@H](CCSC)NC(=O)[C@@H](N)CCC(=O)O` (H-EMRLSKFFRDF[NMeI]LQR-OH), the outcome in experiment [1] and in experiment [2] was inactive.
As for `CC[C@H](C)[C@H](NC(=O)[C@H](Cc1ccccc1)N(C)C(=O)[C@H](CC(=O)O)NC(=O)[C@H](CCCNC(=N)N)NC(=O)[C@H](Cc1ccccc1)NC(=O)[C@H](Cc1ccccc1)NC(=O)[C@H](CCCCN)NC(=O)[C@H](CO)NC(=O)[C@H](CC(C)C)NC(=O)[C@H](CCCNC(=N)N)NC(=O)[C@H](CCSC)NC(=O)[C@@H](N)CCC(=O)O)C(=O)N[C@@H](CC(C)C)C(=O)N[C@@H](CCC(N)=O)C(=O)N[C@@H](CCCNC(=N)N)C(=O)O` (H-EMRLSKFFRD[NMeF]ILQR-OH), in experiment [3], the EC50 was greater than 1000 nM. For the same molecule, the outcome in experiment [1] was inactive. For the same molecule, in experiment [2], the Activity is greater than 75%.
In the case of `CC[C@H](C)[C@H](NC(=O)[C@H](Cc1ccccc1)NC(=O)[C@H](CC(=O)O)NC(=O)[C@H](CCCNC(=N)N)N(C)C(=O)[C@H](Cc1ccccc1)NC(=O)[C@H](Cc1ccccc1)NC(=O)[C@H](CCCCN)NC(=O)[C@H](CO)NC(=O)[C@H](CC(C)C)NC(=O)[C@H](CCCNC(=N)N)NC(=O)[C@H](CCSC)NC(=O)[C@@H](N)CCC(=O)O)C(=O)N[C@@H](CC(C)C)C(=O)N[C@@H](CCC(N)=O)C(=O)N[C@@H](CCCNC(=N)N)C(=O)O` (H-EMRLSKFF[NMeR]DFILQR-OH), the outcome in experiment [1] and in experiment [2] was inactive.
In experiment [3], H-EMRISRIILDFLFLRKK-OH yielded an EC50 of 51 nM.
As for `CC[C@H](C)[C@H](NC(=O)[C@H](Cc1ccccc1)NC(=O)[C@H](CC(=O)O)NC(=O)[C@H](CCCNC(=N)N)NC(=O)[C@H](Cc1ccccc1)NC(=O)[C@H](Cc1ccccc1)NC(=O)[C@H](CCCCN)NC(=O)[C@H](CO)NC(=O)[C@H](CC(C)C)NC(=O)[C@H](CCCNC(=N)N)NC(=O)[C@H](CCSC)NC(=O)[C@H](CCC(=O)O)NC)C(=O)N[C@@H](CC(C)C)C(=O)N[C@@H](CCC(N)=O)C(=O)N[C@@H](CCCNC(=N)N)C(=O)O` (H-[NMeE]MRLSKFFRDFILQR-OH), the outcome in experiment [1] and in experiment [2] was inactive.
H-EMRISRIILDFLF-OH had an EC50 in experiment [3] of 78 nM.
